Several values for one entry are separate records, joined by “and”; a condition that tells them apart may be missing. Identical values can stand only once.
Assays:
Rattus norvegicus [1] = assay: In vivo distribution of the drug in uterus was determined at 2 hr following injection of five microcurics of the radiolabeled [125 I] compound in rats; type: ADME, organism-based
Procedure, shortened: (§1)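 Immature female Sprague-Dawley rats (20–25 days old) given 3–5 μCi of the ¹²⁵I-radioligand into the femoral vein; killed by cervical dislocation at 1, 2 or 3 h. Uterus blotted free of blood, 10–30-mg samples weighed. Heparinized blood centrifuged, 20-μL plasma samples taken. Gamma counting, dpm by absolute counting method. Expressed as percent dose/gram tissue; uterus/plasma ratio from these values.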

Rattus norvegicus [2] = assay: In vivo distribution of the drug in uterus was determined at 3h following injection of five microcurics of the radiolabeled [125 I] compound in rats; type: ADME, organism-based; procedure, shortened: as §1
Rattus norvegicus [3] = assay: In vivo distribution of the drug in uterus/plasma was determined at 1 hr following injection of five microcurics of the radiolabeled [125 I] compound in rats; type: ADME, organism-based; procedure, shortened: as §1
Rattus norvegicus [4] = assay: In vivo distribution of the drug in uterus/plasma was determined at 2 hr following injection of five microcurics of the radiolabeled [125 I] compound in rats; type: ADME, organism-based; procedure, shortened: as §1
Rattus norvegicus [5] = assay: (§2) In vivo distribution of the drug in uterus/plasma was determined at 3h following injection of five microcurics of the radiolabeled [125 I] compound in rats; type: ADME, organism-based; settings: other tissue; procedure, shortened: as §1
Rattus norvegicus [6] = assay: In vivo distribution of the drug in plasma was determined at 1 hr following injection of five microcurics of the radiolabeled [125 I] compound in rats; type: ADME, organism-based; procedure, shortened: as §1
Rattus norvegicus [7] = assay: In vivo distribution of the drug in plasma was determined at 2 hr following injection of five microcurics of the radiolabeled [125 I] compound in rats; type: ADME, organism-based; procedure, shortened: as §1
Rattus norvegicus [8] = assay: In vivo distribution of the drug in plasma was determined at 3h following injection of five microcurics of the radiolabeled [125 I] compound in rats; type: ADME, organism-based; procedure, shortened: as §1
Rattus norvegicus [9] = assay: In vivo distribution of the drug in uterus was determined at 1 hr following injection of five microcurics of the radiolabeled [125 I] compound in rats; type: ADME, organism-based; procedure, shortened: as §1
Rattus norvegicus [10] = species on record: Rattus norvegicus; assay: Specific activity and expressed as Ci/mmol; type: functional
Rattus norvegicus [11] = assay: as §2; type: ADME, organism-based; settings: other tissue; remark: listed apart in the source
Procedure, shortened: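 Female Sprague-Dawley rats aged 20–25 days received 3–5 µCi of the [125I] radioligand via the femoral vein and were killed by cervical dislocation at 1, 2 and 3 h. Uterus was blotted free of blood, and 10–30 mg samples were weighed. Heparinized blood was centrifuged, and 20 µL plasma samples were taken. Samples were gamma-counted, with dpm found by absolute counting. Values are % dose/g, and the uterus/plasma ratio was derived from them.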

Rattus norvegicus [12] = assay: In vivo effect when coinjected with estradiol (50 ug) in immature rat liver (after 1 hr); type: functional
Rattus norvegicus [13] = assay: In vivo effect when coinjected with estradiol (50 ug) in immature rat muscle (after 1 hr); type: functional, Muscle tissue
Rattus norvegicus [14] = assay: In vivo effect when coinjected with estradiol (50 ug) in immature rat plasma (after 1 hr); type: functional
Rattus norvegicus [15] = assay: In vivo effect when coinjected with estradiol (50 ug) in immature rat uterus (after 1 hr); type: functional

uterus/plasma ratio (Rattus norvegicus [11]) | SMILES | Distribution (Rattus norvegicus [1]) | Distribution (Rattus norvegicus [2]) | uterus/plasma ratio (Rattus norvegicus [3]) | uterus/plasma ratio (Rattus norvegicus [4]) | uterus/plasma ratio (Rattus norvegicus [5]) | Distribution (Rattus norvegicus [6]) | Distribution (Rattus norvegicus [7]) | Distribution (Rattus norvegicus [8]) | Distribution (Rattus norvegicus [9]) | Specific activity (Rattus norvegicus [10]) | Dose (Rattus norvegicus [12]) | Dose (Rattus norvegicus [13]) | Dose (Rattus norvegicus [14]) | Dose (Rattus norvegicus [15])
 | C[C@]12CC[C@@H]3c4ccc(O)cc4CC[C@H]3[C@@H]1CC[C@@]2(O)/C=C/[125I] | 0.96% | 1.1% | 5.5 | 5 | 9.7 | 1.09% | 0.192% | 0.113% | 5.89% | 2200 Ci mM-1 and 2152 Ci mM-1 |  |  |  | 
66.3 | CO[C@H]1C[C@@]2(C)[C@@H](CC[C@@]2(O)/C=C/[125I])[C@@H]2CCc3cc(O)ccc3[C@H]21 | 17.2% | 15.9% | 29 | 68.3 |  | 0.28% | 0.25% | 0.24% | 8.18% |  | 4.52% | 1.29% | 0.34% | 1.25%

Source: ChEMBL document CHEMBL1122754, “Synthesis and evaluation of (17 alpha,20E)-21-[125I]iodo-19-norpregna-1,3,5(10),20-tetraene-3,17 -diol and (17 alpha,20E)-21-[125I]iodo-11 beta-methoxy-19-norpregna-1,3,5(10),20-tetraene-3,17-diol (17 alpha-(iodovinyl)estradiol derivatives) as high specific activity potential radiopharmaceuticals” (J Med Chem, 1984)
